Active and inactive are the calls of the source. The calls are words filed in the database; no cut-off is given here.
Legend:
[1] = Cytotoxicity against human MES-SA cells after 3 days by MTT assay; type: functional, cell-based; conditions: 72 h
[2] = test system: SK-OV-3; assay: Cytotoxicity against human SKOV3 cells after 3 days by MTT assay; type: functional, cell-based; conditions: SK-OV-3, 72 h
[3] = Antitumor activity against mouse P388D1 cells xenografted in DBA/2 mouse assessed as increase of mean survival days at 35 mg/kg, ip qd administered as 2 cycles on day 1 to 3 and day 8 to 10; conditions: route intraperitoneal
[4] = Cytotoxicity against human CEM-DNR-bulk cells after 3 days by MTT assay; type: functional, cell-based; conditions: 72 h
[5] = test system: L1210; assay: Cytotoxicity against mouse L1210 cells after 3 days by MTT assay; type: functional, cell-based; conditions: L1210, 72 h
[6] = test system: C6; assay: Cytotoxicity against rat C6 cells after 3 days by MTT assay; type: functional, cell-based; conditions: C6, 72 h
[7] = test system: CCRF-CEM; assay: Inhibition of DNA synthesis in human CCRF-CEM cells assessed as BrdU incorporation at 1 to 5 times GI50 after 1 hr by FACS analysis; type: functional, cell-based; conditions: in the assay text read “at 5 times GI50 after longer incubation” for “at 1 to 5 times GI50 after 1 hr”
Summary of the method: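 CCRF-CEM cultured as for cell cycle (1× or 5× GIC50), pulsed with 10 μM BrdU for 30 min before harvest. Ethanol-fixed, DNA denatured in 2 M HCl, anti-BrdU then FITC secondary antibody, propidium iodide/RNase counterstain, flow cytometry at 488 nm.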

[8] = test system: CCRF-CEM; assay: Cell cycle arrest in human CCRF-CEM cells assessed as accumulation at G2/M phase at 5 time GI50 using propidium iodide staining by flow cytometry; type: functional, cell-based
Summary of the method: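 CCRF-CEM seeded at 5 × 10^5 cells/ml, grown in RPMI 1640 with 10% FCS at 37 °C with 1× or 5× GIC50 of compound; vehicle controls harvested at same times. Cells ethanol-fixed, RNase-treated, stained with propidium iodide, flow cytometry at 488 nm; cell cycle phases scored.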

[9] = test system: DU-145; assay: Metabolic stability in human DU145 cells assessed as nucleoside formation per million of cells at 10 uM after 6 hrs by LC/MS/MS analysis; type: ADME, cell-based; conditions: du-145, 6 h
Summary of the method: (§1)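 Du145 seeded at 60% confluence in MEM/10% FBS; next day exposed to 10 μM compound for 6 or 24 h. Cells trypsinized, extracted in 70% MeOH, dried, resuspended in 1 mM ammonium phosphate pH 8.5. Nucleoside, NMP and NTP quantified by ion-pairing (dimethylhexylamine) LC/MS/MS against untreated-cell-extract standard curves; pmol per million cells.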

[10] = Cytotoxicity against mouse P388D1 cells after 3 days by MTT assay; type: functional, cell-based; conditions: P388D1, 72 h
[11] = test system: MT4; assay: Cytostatic activity against human MT4 cells after 5 days by SRB assay; type: functional; conditions: MT4, 120 h
[12] = test system: HT-29; assay: Cytotoxicity against human HT-29 cells after 3 days by MTT assay; type: functional, cell-based; conditions: HT-29, 72 h
[13] = test system: DU-145; assay: Metabolic stability in human DU145 cells assessed as nucleoside formation per million of cells at 10 uM after 24 hrs by LC/MS/MS analysis; type: ADME, cell-based; conditions: du-145, 24 h; summary of the method: as §1
[14] = test system: DU-145; assay: Metabolic stability in human DU145 cells assessed as sodium ((2R,3S,4R,5R)-5-(4-amino-7H-pyrrolo[2,3-d]pyrimidin-7-yl)-3,4-dihydroxytetrahydrofuran-2-yl)methyl hydrogenphosphate-NMP formation per million of cells at 10 uM after 6 hrs by LC/MS/MS analysis; type: ADME, cell-based; conditions: du-145, 6 h; summary of the method: as §1
[15] = Antitumor activity against mouse P388D1 cells xenografted in DBA/2 mouse assessed as increase of lifespan at 35 mg/kg, ip qd administered as 2 cycles on day 1 to 3 and day 8 to 10; conditions: route intraperitoneal
[16] = test system: BJ; assay: Cytotoxicity against human BJ cells after 3 days by MTT assay; type: cell-based; conditions: 72 h
[17] = test system: EL4; assay: Cytotoxicity against mouse EL4 cells after 3 days by MTT assay; type: functional, cell-based; conditions: EL4, 72 h
[18] = test system: HPAC; assay: Cytotoxicity against human HPAC cells after 3 days by MTT assay; type: functional, cell-based; conditions: 72 h
[19] = test system: CT26; assay: Cytotoxicity against mouse CT26 cells after 3 days by MTT assay; type: functional, cell-based; conditions: CT26, 72 h
[20] = test system: A549; assay: Cytostatic activity against human A549 cells after 5 days by SRB assay; type: functional; conditions: A549, 120 h
Summary of the method: (§2)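 Cells seeded per line density, overnight at 37 °C; day-zero plate TCA-fixed. 5-fold serial dilutions added, 5-day incubation; TCA fixation, 0.057% SRB in 1% acetic acid 30 min, dye dissolved in 10 mM Tris pH 10.5, A500. Growth relative to day-zero and untreated; GIC50 from sigmoidal dose–response fit; mean of two independent experiments.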

[21] = test system: CCRF-CEM; assay: Cytotoxicity against human CCRF-CEM cells after 3 days by XTT assay; type: functional, cell-based; conditions: 72 h
Summary of the method: (§3)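 Suspension-grown cell lines, 3-day compound incubation; viability read by XTT metabolic assay; IC50 averaged from four independent experiments.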

[22] = test system: MCF7; assay: Cytotoxicity against human MCF7 cells after 3 days by MTT assay; type: functional, cell-based; conditions: MCF7, 72 h
[23] = test system: NCI-H23; assay: Cytostatic activity against human NCI-H23 cells after 5 days by SRB assay; type: functional; conditions: NCI-H23, 120 h; summary of the method: as §2
[24] = test system: HL-60; assay: Cytotoxicity against human HL60 cells after 3 days by XTT assay; type: functional, cell-based; conditions: HL-60, 72 h; summary of the method: as §3
[25] = test system: MAT-Ly-Lu; assay: Cytotoxicity against rat MAT-LyLu cells after 3 days by MTT assay; type: functional, cell-based; conditions: 72 h
[26] = molecular target: Adenosine kinase (Homo sapiens, UniProt P55263); assay: Inhibition of human ADK using [3H]-adenosine by scintillation counting
Sequence of Adenosine kinase (P55263 whole entry): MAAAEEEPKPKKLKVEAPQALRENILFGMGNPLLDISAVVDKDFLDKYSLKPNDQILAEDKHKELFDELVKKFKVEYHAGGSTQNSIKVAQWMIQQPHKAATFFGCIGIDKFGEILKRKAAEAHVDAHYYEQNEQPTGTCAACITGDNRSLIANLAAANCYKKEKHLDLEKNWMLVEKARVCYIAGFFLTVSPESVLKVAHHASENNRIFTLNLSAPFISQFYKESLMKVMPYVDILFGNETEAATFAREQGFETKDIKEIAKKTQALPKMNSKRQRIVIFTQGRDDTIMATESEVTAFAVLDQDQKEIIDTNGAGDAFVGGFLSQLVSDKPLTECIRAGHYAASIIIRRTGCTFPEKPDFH

[27] = Cytotoxicity against human HeLaS3 cells after 3 days by XTT assay; type: functional, cell-based; conditions: HeLa S3, 72 h; summary of the method: as §3
[28] = Cytotoxicity against human U87MG cells after 3 days by MTT assay; type: functional, cell-based, U-87MG ATCC; conditions: U-87 MG, 72 h
[29] = test system: K562; assay: Cytotoxicity against human K562 cells after 3 days by MTT assay; type: functional, cell-based; conditions: K562, 72 h
[30] = Antitumor activity against mouse P388D1 cells xenografted in DBA/2 mouse assessed as increase of mean survival days at 75 mg/kg, ip qd administered as 2 cycles on day 1 to 3 and day 8 to 10; type: functional; conditions: route intraperitoneal
Summary of the method: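 P388D1 mouse leukemia cells, grown in RPMI with 10% FBS, were implanted ip at 10^5 cells per mouse on day 0 into female DBA/2 mice (18–22 g, SPF) and randomized 10 per group. Dosing was once daily ip in 50% PEG400/deionized water (pH 7.0) on days 1–3 and 8–10, with vehicle for controls. Deaths were recorded daily, and MST and %ILS were calculated.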

[31] = test system: CCRF-CEM; assay: Inhibition of RNA synthesis in human CCRF-CEM cells assessed as BrU incorporation at 1 to 5 times GI50 after 1 hr by FACS analysis; type: functional, cell-based
Summary of the method: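 CCRF-CEM cultured as for cell cycle (1× or 5× GIC50), pulsed with 1 mM 5-bromouridine 30 min. Paraformaldehyde/NP-40 fixation, anti-BrdU antibody cross-reacting with BrU, FITC secondary, propidium iodide/RNase counterstain, flow cytometry at 488 nm.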

[32] = test system: SK-N-AS; assay: Cytotoxicity against human SK-N-AS cells after 3 days by MTT assay; type: functional, cell-based; conditions: 72 h
[33] = test system: DU-145; assay: Cytostatic activity against human DU145 cells after 5 days by SRB assay; type: functional; conditions: DU-145, 120 h; summary of the method: as §2

## Nc1ncnc2c1c(-c1cccs1)cn2[C@@H]1O[C@H](CO)[C@@H](O)[C@H]1O
[1]
  IC50: 232 nM
[2]
  IC50: > 10000 nM
[3]
  MSD: 15 days
[4]
  IC50: 91 nM
[5]
  IC50: 115 nM
[6]
  IC50: 4540 nM
[7]
  inhibition: Active
[8]
  Activity: Active
[9]
  Stability: 4.66 pmol
[10]
  IC50: 28 nM
[11]
  GI50: 35 nM
[12]
  IC50: 96 nM
[13]
  Stability: 30.4 pmol
[14]
  Stability: 5.04 pmol
[15]
  Activity: 28%
[16]
  IC50: 9850 nM
[17]
  IC50: 9300 nM
[18]
  IC50: 70 nM
[19]
  IC50: 124 nM
[20]
  GI50: 7 nM
[21]
  IC50: 50 nM
[22]
  IC50: 528 nM
[23]
  GI50: 3.7 nM
[24]
  IC50: 950 nM
[25]
  IC50: 180 nM
[26]
  IC50: > 5000 nM
[27]
  IC50: 20 nM
[28]
  IC50: > 10000 nM
[29]
  IC50: 25 nM
[30]
  MSD: 15.1 days
[31]
  inhibition: Active
[32]
  IC50: > 10000 nM
[33]
  GI50: 133 nM

From ChEMBL document CHEMBL1811802, “Synthesis and significant cytostatic activity of 7-hetaryl-7-deazaadenosines” (J Med Chem, 2011)
